Measured values: ChEMBL document CHEMBL3244028, “Synthesis and antiinflammatory activity of 6,11-dihydro-11-oxodibenzo[b,e]thiepinalkanoic acids and related compounds” (J Med Chem, 1978)

Columns and labels:
Rattus norvegicus [1] = assay: Antiinflammatory activity in rat assessed as inhibition of carrageenan-induced paw edema compound administered orally 1 hr prior challenge relative to phenylbutazone; format: functional
How it was run: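 Female rats, 80-90 g, given test agent in "Government diluting fluid" 1 h before carrageenan injection into one hind paw. Rats killed 4 h after dosing; both hind paws excised and weighed. Potency relative to phenylbutazone read from dose-response plots of percent weight increase of inflamed over noninflamed paw. Usually at least three doses, six rats per dose.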

Mus musculus = assay: Analgesic activity in mouse assessed as inhibition of phenylquinone-induced writhing administered orally 20 mins prior challenge relative to aspirin; format: functional
How it was run: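 Male mice, 18-20 g, dosed orally in "Government diluting fluid" vehicle, then given phenylquinone intraperitoneally 20 min later. Writhing observed over the following 10 min. Eight to ten mice per dose. Potency relative to aspirin taken from dose-response plots.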

Rattus norvegicus [2] = assay: Antiinflammatory activity in rat assessed as inhibition of cotton pellet granuloma at 0.5 to 4 mg/kg/day, po administered for 7 days starting same day of challenge measured on day 7 relative to indomethacin; format: functional
How it was run: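 Cotton pellet granuloma in rats, by a modification of Meier's method. Vehicle "Government diluting fluid".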

Rattus norvegicus [3] = assay: Antiinflammatory activity in rat arthritis model assessed as inhibition of Freund's adjuvant-induced swelling compound administered orally bid for 17 days starting on day 1 of challenge measured on day 18 relative to naproxen; format: functional
Canis familiaris = assay: Toxicity in dog assessed as emesis at 5 mg/kg, po administered as single dose; format: organism-based, Canis lupus familiaris; parameters: dose 5 mg/kg, route oral; conditions: in vivo
How it was run: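 Dogs given one oral dose (5, 10 or 30 mg/kg). Animals watched for signs of gastrointestinal intolerance, including emesis.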

Rattus norvegicus [4] = species on record: Rattus norvegicus; assay: Toxicity in rat assessed as gastric irritation (erosion) in starved rats; conditions: in vivo

| SMILES | fold change (FC) (Rattus norvegicus [1]) | fold change (FC) (Mus musculus) | fold change (FC) (Rattus norvegicus [2]) | fold change (FC) (Rattus norvegicus [3]) | Activity (Canis familiaris) | ED50 (Rattus norvegicus [4]) |
| --- | --- | --- | --- | --- | --- | --- |
| O=C(O)Cc1ccc2c(c1)C=Cc1ccccc1S2(=O)=O | 0.4 | 0.4 | – | – | – | – |
| O=C(O)Cc1ccc2c(c1)S(=O)(=O)Cc1ccccc1C2=O | <0.2 | 0.2 | – | – | – | – |
| O=C(O)Cc1ccc2c(c1)CCc1ccccc1O2 | 0.4 | 1 | – | – | – | – |
| CC(C(=O)O)c1ccc2c(c1)SCc1sccc1C2=O (racemic) | 13 | 20 | – | – | – | – |
| O=C(O)Cc1ccc2c(c1)C=Cc1ccccc1S2 | 2 | <1 | – | – | – | – |
| O=C(O)Cc1ccc2c(c1)Sc1ccccc1C=C2 | <0.2 | <1 | – | – | – | – |
| C1CCC(NC2CCCCC2)CC1.CCC(C(=O)O)c1ccc2c(c1)SCc1ccccc1C2=O (stereo not given) | 20 | 4 | – | – | – | – |
| O=C(O)Cc1ccc2c(c1)Sc1ccccc1CC2 | 0.2 | 2 | – | – | – | – |
| O=C(O)Cc1ccc2c(c1)SCc1ccccc1C2O (racemic) | <1 | <0.3 | – | – | – | – |
| O=C(O)Cc1ccc2c(c1)C(=O)c1ccccc1CS2 | 0.3 | 1.5 | – | – | – | – |
| C1CCC(NC2CCCCC2)CC1.CC(C(=O)O)c1ccc2c(c1)CCc1ccccc1S2 (racemic) | 3 | 5 | – | – | – | – |
| O=C(O)Cc1ccc2c(c1)CSc1ccccc1C2=O | 1 | 1 | – | – | – | – |
| O=C(O)Cc1ccc2c(c1)CCc1ccccc1S2(=O)=O | 0.4 | 1 | – | – | – | – |
| O=C(O)Cc1ccc2c(c1)SCc1sccc1C2=O | 4 | 4 | – | – | – | – |
| O=C(O)Cc1ccc2c(c1)CC(=O)c1ccccc1O2 | <0.6 | <0.2 | – | – | – | – |
| C1CCC(NC2CCCCC2)CC1.CC(C(=O)O)c1ccc2c(c1)CSc1ccccc1C2=O (stereo not given) | 2 | 2.5 | – | – | – | – |
| O=C(O)Cc1cccc2c1SCc1ccccc1C2=O | <0.4 | – | – | – | – | – |
| O=C(O)Cc1ccc2c(c1)CCc1ccccc1[S+]2[O-] (racemic) | <=0.2 | 0.8 | – | – | – | – |
| CC(C(=O)O)c1ccc2c(c1)SCc1ccccc1C2=O (racemic) | 115 | 20 | 2 | 70 | Toxic | 2 mg/kg |
| O=C(O)Cc1ccc2c(c1)CCc1ccccc1S2 | 7 | 3 | 0.07 | 0.5 | – | – |
| O=C(O)Cc1ccc2c(c1)C=Cc1ccccc1O2 | <0.4 | 0.3 | – | – | – | – |
| O=C(O)Cc1ccc2c(c1)SCc1ccccc1C2=O [TIOPINAC] | 40 | 14 | 0.8 | 10 | Non-toxic | – |
| O=C(O)Cc1ccc2c(c1)SCc1ccccc1C2 | 2 | 1 | – | – | – | – |
| O=C(O)Cc1ccc2c(c1)CC(=O)c1ccccc1S2 | 0.4 | 1 | – | – | – | – |
| O=C(O)Cc1ccc2c(c1)Sc1ccccc1C(=O)C2 | 0.4 | 1 | – | – | – | – |
| O=C(O)Cc1ccc2c(c1)[S+]([O-])Cc1ccccc1C2=O (racemic) | 0.5 | <=0.5 | – | – | – | – |
